Measurements collected from several papers.
Lines come from different studies, so protocols differ.
Antigen peptide transporter 1/Antigen peptide transporter 2: Antigen peptide transporter 1/Antigen peptide transporter 2 (Homo sapiens, UniProt Q03518+Q03519)
CDK7 with cyclin H: Cyclin-dependent kinase 7, with cyclin H (CDK7, Homo sapiens, UniProt P50613)
TEAD4: Transcriptional enhancer factor TEF-3 (TEAD4, Homo sapiens, UniProt Q15561)
PDE4D: 3',5'-cyclic-AMP phosphodiesterase 4D (PDE4D, Homo sapiens, UniProt Q08499)
KCNH2: Voltage-gated inwardly rectifying potassium channel KCNH2 (KCNH2, Homo sapiens, UniProt Q12809)

Structure (SMILES)	target	assay	test system	setting	IC50 [nM]
CC[C@H](C)[C@H](NC(=O)[C@H](CCCNC(=N)N)NC(=O)CN)C(=O)N[C@@H](CC(=O)O)C(=O)N[C@@H](CCCCN)C(=O)N1CCC[C@H]1C(=O)N[C@H](C(=O)N[C@@H](CC(C)C)C(=O)N[C@@H](C)C(=O)O)[C@@H](C)CC	Antigen peptide transporter 1/Antigen peptide transporter 2	ligand displacement			5400
COc1c(-c2ccc3c(c2)OCO3)oc2c(ccc3occc32)c1=O	CDK7 with cyclin H	enzyme activity, inhibitor, ADP detection			> 50000
CCc1c(C)nc(-c2ccc(Cl)s2)nc1Nc1ccc(CC(=O)O)cc1	3',5'-cyclic-AMP phosphodiesterase 4D (PDE4D, Homo sapiens, UniProt Q08499, S190D/S715A/S717A)	enzyme activity, inhibitor, fluorescence			1570
CC[C@H](C)[C@H](NC(=O)[C@@H](NC(=O)[C@H](CC(N)=O)NC(=O)[C@H](CCCCN)NC(=O)[C@@H]1CCCN1C(=O)[C@H](CC(N)=O)NC(=O)[C@H](CCSC)NC(=O)[C@@H](NC(=O)[C@H](C)NC(=O)[C@H](CC(N)=O)NC(=O)[C@H](Cc1ccccc1)NC(=O)[C@H](CC(C)C)NC(=O)[C@H](C)NC(=O)[C@H](CCC(=O)O)NC(=O)[C@H](CC(C)C)NC(=O)[C@H](CC(=O)O)NC(=O)[C@@H](NC(=O)[C@H](CCC(=O)O)NC(=O)[C@H](CO)NC(C)=O)[C@@H](C)O)C(C)C)[C@@H](C)O)C(=O)N[C@H](C(=O)N1CCC[C@H]1C(=O)N1CCC[C@H]1C(=O)N[C@@H](CO)C(=O)N[C@H](C(=O)N1CCC[C@H]1C(=O)N[C@@H](CCSC)C(=O)N[C@@H](CCCNC(=N)N)C(=O)N[C@@H](CC(C)C)C(=O)N[C@@H](CCCNC(=N)N)C(=O)N[C@@H](CCCCN)C(=O)N[C@@H](CC(C)C)C(=O)N1CCC[C@H]1C(=O)N[C@@H](CC(=O)O)C(=O)N[C@@H](CO)C(=O)N[C@@H](Cc1ccccc1)C(=O)N[C@@H](Cc1ccccc1)C(=O)N[C@H](C(=O)N1CCC[C@H]1C(=O)N1CCC[C@H]1C(N)=O)[C@@H](C)O)C(C)C)C(C)C	TEAD4	protein-protein interaction, inhibitor, TR-FRET			64
CC(C)C[C@H](NC(=O)[C@H](C)NC(=O)[C@H](C)NC(=O)[C@H](C)NC(=O)[C@H](C)NC(=O)[C@H](C)NC(=O)[C@H](C)NC(=O)[C@H](CCCNC(=N)N)NC(=O)[C@H](C)N)C(=O)O	Antigen peptide transporter 1/Antigen peptide transporter 2	ligand displacement			900
CCCCOc1ccc(C(=O)CCN2CCCCC2)cc1	PDE4D	enzyme activity, inhibitor, radiometric			11300
CC(C)c1cccc(=O)c(O)c1	eno (Escherichia coli, UniProt P0A6P9)	enzyme activity, inhibitor, absorbance			8000 to 11000
CC(NC(C)(C)C)C(=O)c1cccc(Cl)c1 (centres unmarked)	Sodium-dependent dopamine transporter (Slc6a3, Rattus norvegicus, UniProt P23977)	transporter uptake, inhibitor, radiometric			305
CC(C)C[C@H](NC(=O)[C@H](CCC(=O)O)NC(=O)[C@@H](NC(=O)[C@H](CO)NC(=O)[C@H](CCCCN)NC(=O)[C@H](CCC(N)=O)NC(=O)[C@H](Cc1ccc(O)cc1)NC(=O)[C@@H](N)CCCNC(=N)N)[C@@H](C)O)C(=O)O	Antigen peptide transporter 1/Antigen peptide transporter 2	ligand displacement			100000
O=c1cc(-c2ccccc2)oc2c1ccc1occc12	CDK7 with cyclin H	enzyme activity, inhibitor, ADP detection			4800
C[C@H]1COCCN1c1nc(NCc2cccnc2C(F)(F)F)c2cccnc2n1	KCNH2	ion current, inhibitor			> 33300
CCCCCCCCCCCCCC(=O)O[C@@H]1[C@@H](C)[C@@]2(O)[C@@H](C=C(CO)C[C@]3(O)C(=O)C(C)=C[C@@H]23)[C@@H]2C(C)(C)[C@]12OC(C)=O	Proteinase-activated receptor 2 (F2RL1, Homo sapiens, UniProt P55085)	calcium signal, antagonist			5.89
CC[C@H](C)[C@H](NC(=O)[C@H](CCCNC(=N)N)NC(=O)CN)C(=O)N[C@@H](CC(=O)O)C(=O)N[C@@H](CCCCN)C(=O)N1CCC[C@H]1C(=O)N[C@H](C(=O)N[C@@H](CC(C)C)C(=O)N[C@@H](CCCCN)C(=O)O)[C@@H](C)CC	Antigen peptide transporter 1/Antigen peptide transporter 2	ligand displacement			2700
COc1cc(C(=O)NS(=O)(=O)c2ccccc2C)ccc1Cc1cn(C)c2ccc(NC(=O)OC3CCCC3)cc12	PDE4D	enzyme activity, inhibitor, radiometric			5380
O=c1c2ccccc2[nH]c(=S)n1-c1ccccc1	Prothrombin (F2, Homo sapiens, UniProt P00734)	enzyme activity, inhibitor			92400
CSCC[C@H](NC(=O)[C@H](CCCNC(=N)N)NC(=O)[C@H](CCSC)NC(=O)[C@@H]1CCCN1C(=O)[C@H](CC(C)C)NC(=O)[C@H](CO)NC(=O)[C@H](C)NC(=O)[C@@H]1CCCN1C(=O)[C@@H](NC(=O)[C@H](CC(N)=O)NC(=O)[C@H](CO)NC(=O)[C@H](CO)NC(=O)[C@H](CCCCN)NC(=O)[C@@H]1CCCN1C(=O)[C@H](CC(N)=O)NC(=O)[C@H](CCSC)NC(=O)[C@@H](NC(=O)[C@H](CO)NC(=O)[C@H](CC(N)=O)NC(=O)[C@H](Cc1ccccc1)NC(=O)[C@H](CC(C)C)NC(=O)[C@H](CC(C)C)NC(=O)[C@H](CCC(=O)O)NC(=O)[C@H](CC(C)C)NC(=O)[C@H](CC(=O)O)NC(=O)[C@@H](NC(=O)[C@H](CCC(N)=O)NC(=O)[C@H](CO)NC(C)=O)[C@@H](C)O)C(C)C)C(C)C)C(=O)N[C@@H](CCCNC(=N)N)C(=O)N[C@@H](CC(N)=O)C(=O)N[C@@H](CC(C)C)C(=O)N1CCC[C@H]1C(=O)N[C@@H](CC(=O)O)C(=O)N[C@@H](CO)C(=O)N[C@@H](Cc1ccccc1)C(=O)N[C@@H](Cc1ccccc1)C(=O)N[C@@H](CCCCN)C(=O)N1CCC[C@H]1C(=O)N1CCC[C@H]1C(N)=O	TEAD4	protein-protein interaction, inhibitor, TR-FRET			65
CC(C)C[C@H](NC(=O)[C@H](CCC(=O)O)NC(=O)[C@@H](NC(=O)[C@H](CO)NC(=O)[C@H](CCCCN)NC(=O)[C@H](CCC(N)=O)NC(=O)[C@H](Cc1ccc(O)cc1)NC(=O)[C@H](C)NC(=O)[C@@H](N)CCCNC(=N)N)[C@@H](C)O)C(=O)O	Antigen peptide transporter 1/Antigen peptide transporter 2	ligand displacement			400
CN1[C@@H](CCc2ccccc2)CCC[C@H]1CCc1ccccc1	KCNH2	ligand displacement	HEK293	1 h, pH 7.4, cell membranes	238
CC(C)[C@H](NC(=O)[C@H](C)N)C(=O)N[C@@H](C)C(=O)N[C@@H](C)C(=O)N[C@@H](C)C(=O)N[C@@H](C)C(=O)N[C@@H](C)C(=O)N[C@@H](C)C(=O)N[C@@H](C)C(=O)N[C@@H](CCCCN)C(=O)O	Antigen peptide transporter 1/Antigen peptide transporter 2	ligand displacement			9400
CN1[C@@H](CC(=O)c2ccccc2)CCC[C@H]1C[C@H](O)c1ccccc1	KCNH2	ligand displacement	HEK293	1 h, pH 7.4, cell membranes	1500
